# Compounds with a hit are over-represented: about 4.6% of the library has one in this group of screens.
# ALR H2O2 inh: human ALR oxidase inhibition via reduced H2O2; purified ALR, DTT oxidation, H2O2 HRP-luminol luminescence; P55789; AID 485317; 290,000 compounds, 3.8% hits; inhibition, % (concentration not given with the values);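 active = mean replicate inhibition above about 79%, with every replicate also reaching it, limit read from the data; inconclusive = only one of the two criteria met; inactive = mean below limit and not every replicate reaching it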
# DSG3 Ab inh: blocks pemphigus antibody binding to human desmoglein-3; P32926; DSG3-coupled beads, scFv-anti-DSG3-GFP binding, flow cytometry; hits give low values; binding (percent of control), % at 10 µM; 310,000 compounds, 0.48% hits;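 active = binding more than 3 SD below its plate's average and above zero; inconclusive = below that plate limit but binding exactly zero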;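 note: hits lower antibody fragment binding to DSG3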
# Target sequence (P32926 whole entry, looked up, the tested form may be a part): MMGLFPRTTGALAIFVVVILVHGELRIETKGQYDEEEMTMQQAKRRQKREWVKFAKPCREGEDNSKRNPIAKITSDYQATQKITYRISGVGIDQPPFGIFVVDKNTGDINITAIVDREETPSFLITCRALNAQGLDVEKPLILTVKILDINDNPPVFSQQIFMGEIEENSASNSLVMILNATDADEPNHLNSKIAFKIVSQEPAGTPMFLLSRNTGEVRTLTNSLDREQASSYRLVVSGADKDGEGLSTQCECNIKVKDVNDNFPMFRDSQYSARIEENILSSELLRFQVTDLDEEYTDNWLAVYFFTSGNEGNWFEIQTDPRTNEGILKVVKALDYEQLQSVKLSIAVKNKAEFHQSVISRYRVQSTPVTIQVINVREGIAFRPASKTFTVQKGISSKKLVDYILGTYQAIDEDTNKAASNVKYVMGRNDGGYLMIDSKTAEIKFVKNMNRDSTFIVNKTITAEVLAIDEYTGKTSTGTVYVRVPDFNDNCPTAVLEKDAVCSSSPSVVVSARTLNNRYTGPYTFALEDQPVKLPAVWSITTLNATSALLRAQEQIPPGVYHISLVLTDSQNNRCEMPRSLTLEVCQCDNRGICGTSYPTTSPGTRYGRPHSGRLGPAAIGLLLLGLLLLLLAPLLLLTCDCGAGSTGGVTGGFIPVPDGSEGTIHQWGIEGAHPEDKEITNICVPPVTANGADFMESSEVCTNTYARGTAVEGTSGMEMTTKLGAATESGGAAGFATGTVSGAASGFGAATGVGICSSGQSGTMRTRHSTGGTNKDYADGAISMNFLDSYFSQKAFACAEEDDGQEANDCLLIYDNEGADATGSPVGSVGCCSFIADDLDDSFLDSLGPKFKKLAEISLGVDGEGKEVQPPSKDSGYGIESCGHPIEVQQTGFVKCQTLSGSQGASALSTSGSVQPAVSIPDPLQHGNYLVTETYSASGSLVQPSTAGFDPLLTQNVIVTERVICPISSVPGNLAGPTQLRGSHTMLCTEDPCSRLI
# NALP1 yeast inh: NALP1 inhibition | inhibition, % at 10 µM | 280,000 compounds, 0.61% hits | AID 2071 | S. cerevisiae NALP1/ASC/caspase-1 growth, X-gal OD620, 72 h; in the data active = inhibition mostly above about 24%, no sharp cut-off; inactive = mostly below about 32%
# Arr AP2 block: blocks beta-arrestin peptide binding to AP2 adaptin; FITC-arrestin peptide / GST-AP2 beads, flow cytometry; AP2 beta2 appendage carries R879A mutation; inhibition, % at 10 µM; 340,000 compounds, 0.31% hits; AID 504490;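 active = inhibition above a set limit, near 3 SD of compounds lacking own fluorescence, cut at about 54% in these data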
#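 System: GST-tagged AP2 beta2-adaptin appendage (R879A) on 4 µm glutathione beads / Reagent: FITC-arrestin peptide, 50 nM / Detection: HyperCyt-sampled flow cytometry, FL1 channel, ex 488/em 535 nm / Timing: 12 min plus 1 h, RT / Buffer or medium: PBS plus Tween 20 (0.05%) and BSA (0.1%)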
# NLRP3 yeast inh: NALP3 inhibition in yeast. Yeast reconstituted NLRP3/ASC/caspase-1, beta-gal luminescence, 24 h. inhibition, % at 10 µM. 330,000 compounds, 0.39% hits;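 active = inhibition of 50% or more; inactive = inhibition below 50%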
# PolyA inh: yeast polyadenylation inhibition; 300,000 compounds, 0.02% hits; activity score, % at 12 µM; S. cerevisiae SKY197-pL101 polyadenylation reporter, beta-gal luminescence; efflux-impaired pdr1/pdr3 knockout yeast; score 100 = 6 SD above DMSO; AID 1875;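 active = lowest replicate activity score at least 50, where 100 means six control SD above control mean; inconclusive = lowest score under 50 but half or more replicates reach 50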;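 note: yeast exposed to compound for 9 h at 30 °C; higher score means more reporter readthrough which indicates perturbed polyadenylation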
# Numbers stand for hits; . = inactive; ? = inconclusive; / = not tested or not shown.
SMILES,ALR H2O2 inh,DSG3 Ab inh,NALP1 yeast inh,Arr AP2 block,NLRP3 yeast inh,PolyA inh
O=c1c2cc(-c3ccccc3)sc2ncn1-n1cccc1,/,82.4,.,.,.,.
CCc1ccc(-c2nc(CS(=O)CC(=O)NCCN3CCCCCC3)c(C)o2)cc1 (stereo unspecified),100,.,.,.,.,.
CCCc1[nH]n(-c2ccc([N+](=O)[O-])cc2)c(=O)c1C=NCCc1ccc(OC)c(OC)c1,.,.,.,.,.,.
Cc1nnc(NC(=O)c2nc(S(=O)(=O)Cc3ccccc3)ncc2Cl)s1,99,.,.,.,.,.
CN1OC[C@@H]2CN[C@H](c3cccc(Oc4ccccc4)c3)C[C@@H]21,/,.,/,/,/,/
O=C(NN=C1CCCC1)c1cc(Br)ccc1O,.,.,.,.,.,.
COC(=O)c1ccc(NC(=O)N2CCOCC2)cc1,.,.,.,.,.,.
S=c1[nH]nc(C2CCCCC2)n1/N=C/C(Cl)=C\c1ccccc1,.,/,.,.,.,.
N#Cc1nc(-c2ccccc2F)oc1NCCc1ccccc1,.,.,.,.,.,.
Nc1cc(-c2ccccc2)nn1S(=O)(=O)c1ccc(Br)cc1,99,.,.,.,.,.
Cc1ccc([N+](=O)[O-])cc1N=Nc1c(C)[nH]n(C(N)=S)c1=O,98,.,.,.,.,.
Nn1c(SCC(=O)N2CCN(S(=O)(=O)c3ccc(Cl)cc3)CC2)nnc1-c1cccs1,.,.,.,.,.,.
CCn1c(SCC(=O)Nc2ccccc2OC)nc2ccccc2c1=O,.,.,.,.,.,.
CN1CCN(C(=S)Nc2ccc(Cl)c(Cl)c2)CC1,.,.,48,.,.,.
O=C1SC(SCc2ccccc2Cl)=N/C1=C\c1ccc(C(=O)O)cc1,101,.,.,.,.,.
CN1CCN(/N=C/c2ccc(N(C)c3ccccc3)cc2)CC1,99,.,.,.,.,.
COc1ccccc1N=c1oc2cc(O)ccc2cc1C(=O)NCC1CCCO1 (stereo unspecified),92,/,.,.,.,.
CC(=O)Nc1ccc(SCC(=O)Nc2oc(C)c3c(C)n[nH]c(=O)c23)cc1,99,.,/,.,.,.
COc1ccc(CN2CCNC(=O)C2CC(=O)NCCN2CCCCC2=O)c(F)c1 (stereo unspecified),.,.,.,.,.,.
Cc1ccc(S(=O)(=O)N[C@@H](Cc2ccccc2)C(=O)CCl)cc1,97.9,.,.,.,.,/
COc1ccc(N(CC(=O)Nc2ccc(F)c(Cl)c2)S(=O)(=O)c2c(C)noc2C)cc1,.,6.0,.,.,.,.
COCCCN(CCCN)Cc1ccco1,.,.,71,.,.,.
COc1ccc(OCC(=O)N2CCCC(Nc3ccc(C)c(C)c3)C2)cc1 (stereo unspecified),/,.,/,/,/,/
CN(C)c1ccc(/C=N/NC(=O)CSc2ccccn2)cc1,99,.,.,.,.,.
Cn1c(N)c(C(=O)COC(=O)c2cc(S(=O)(=O)NCc3ccccc3)ccc2O)c(=O)n(C)c1=O,/,.,/,.,/,/
SMILES,ALR H2O2 inh,DSG3 Ab inh,NALP1 yeast inh,Arr AP2 block,NLRP3 yeast inh,PolyA inh
CN(C)c1ccc(/C=N/NC(=O)c2ccc3c(c2)OCO3)cc1,98,.,.,.,.,.
Cc1ccc(SCCN2CCC(O)CCC2=O)cc1 (stereo unspecified),.,.,.,.,.,.
Cn1c(N)c(C(=O)CSc2nnc(-c3c[nH]c4ccccc34)n2C2CC2)c(=O)[nH]c1=O,.,/,/,.,.,/
O=C(COc1nncc2ccccc12)NCCC1=CCCCC1,/,.,.,.,.,.
COc1cccc(CNCc2cccc(OC)c2O)c1O,/,.,/,.,/,/
CC1CCN(c2nc(CN3CCCCC3)nc3scc(-c4ccccc4)c23)CC1,.,.,50,.,.,.
CC1CCN(C(C(=O)Nc2ccc(C(C)C)cc2)c2ccc3c(c2)OCO3)CC1 (stereo unspecified),/,.,38,.,.,.
C=CCSc1nc(N2CCOCC2)c2c(c1C#N)CC(C)(C)N(C)C2,/,.,.,.,.,.
CCN1CCN(C(=O)CCc2nnc3ccc(N4CCN(c5cccc(OC)c5)CC4)nn23)CC1,99.1,.,.,.,.,.
c1ccc(Cn2nnnc2C(c2ccccn2)N2CCN(c3ccccc3)CC2)cc1 (stereo unspecified),98,.,.,.,.,.
CCCC(C(=O)NC1CCCC1)N(C(=O)Cn1nnc(-c2ccc(C)o2)n1)C1CCCC1 (stereo unspecified),.,90,.,.,.,.
COc1cccc(NC(=O)N2CCCCCC2)c1,.,.,.,.,.,.
Cc1ccc(NC2CCCN(C(=O)CCC(=O)c3ccccc3)C2)cc1C (stereo unspecified),/,.,.,.,.,.
Cc1cc(C(=O)N2CCCC(Nc3ccc(F)cc3)C2)c(C)o1 (stereo unspecified),?,?,.,.,.,.
COC(=O)CSc1nc(N2CCOCC2)c2c(c1C#N)CC(C)(C)N(C)C2,94.7,.,.,.,.,.
O=S1(=O)C[C@@H](O)[C@@H](Nc2ccc(Cl)cc2)C1,98,.,.,.,.,.
Oc1ccc(/C=N/NC(=S)NCc2ccco2)cc1,99,.,.,/,.,.
CCN(C(=O)c1cc2c(=O)[nH]c3ccc(C)cc3c2s1)c1ccc(F)cc1,.,.,.,.,.,.
O=S(=O)(NCc1ccccc1)c1cccc2nonc12,98.9,.,.,.,.,.
CCN1CCN(CCn2c(=S)[nH]c3cc4c(cc3c2=O)OCO4)CC1,92,.,.,.,.,.
CCN(CC)S(=O)(=O)c1cc(C(=O)Nc2cc(C)on2)c(Cl)cc1Cl,.,.,.,.,.,.
Cc1cc(=O)c(C(=O)Nc2cccc(C(=O)NC3CC3)c2)nn1-c1ccccc1,/,.,/,/,/,/
Cc1cc(Nc2ccc3c(c2)OCCO3)c2cccc(C)c2n1,.,.,.,.,.,.
COc1ccc(/C=C/C(=O)NC2CCN(Cc3ccccc3)CC2)cc1OC,.,?,.,.,.,.
CCOc1ccc(C(c2nnnn2C(C)(C)C)N2CCN(C(=O)c3ccco3)CC2)cc1 (stereo unspecified),.,.,.,.,.,.
OCCCNCc1ccc(N(c2ccccc2)c2ccccc2)cc1,99.2,.,.,.,.,.
S=c1[nH]nc(SCc2ccccc2)c2[nH]cnc12,/,.,/,.,/,/
O=C(Nc1ccncc1Cl)c1ccncc1,.,/,.,.,.,.
O=C(OCC(=O)N1CCN(c2ccccc2)CC1)c1ccc2ccccc2n1,97,.,.,.,.,.
